# Measurements taken from paper PMC5987874 (The Journal of General Physiology, 2018).
# Positions count from the first letter of the chain named. Values joined by “and” are separate entries in the source; they are usually repeats but may differ in a detail not shown here. Identical values can stand only once. Like-named read-outs stand apart in the source and are kept apart here.
# Assays:
# Assay in all cases: Whole-cell voltage clamp, Zn^2+ modulation of GAQ gating
# Type in all cases: cell-based
# human Hv1 WT = target: T1, human Hv1 WT (Homo sapiens, UniProt Q96D96)
# T1 sequence (Q96D96 1-273): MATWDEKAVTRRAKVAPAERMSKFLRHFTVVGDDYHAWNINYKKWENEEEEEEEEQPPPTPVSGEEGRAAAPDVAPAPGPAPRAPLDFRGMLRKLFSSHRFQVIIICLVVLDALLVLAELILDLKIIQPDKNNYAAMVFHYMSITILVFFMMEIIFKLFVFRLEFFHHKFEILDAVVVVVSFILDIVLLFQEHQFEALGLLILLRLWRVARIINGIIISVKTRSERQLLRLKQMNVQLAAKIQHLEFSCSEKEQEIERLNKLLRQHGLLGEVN
# Summary of the method: (§1)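 Whole-cell patch clamp at ~21°C. Pipette and bath (mM): ~80 TMA-MeSO3, 100 Bis-Tris, 8 HCl, pH 6.5, 310–320 mOsm. ZnCl2 was diluted into bath solution and applied by gravity superfusion, at least 2 min per change. Test step voltage was set per construct from its V0.5. G_STEP = end-of-step current/(V−V_REV). Effect = 1 − G_Zn/G_control, fitted to the Hill equation. IC50 and nH are means ± SEM from separate cells. ΔpIC50 was tested by unpaired t test, P<0.05.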
# [1] = target: T2, human Hv1 H193A (H^3.71A) (Homo sapiens, UniProt Q96D96, H193A)
# T2 sequence (Q96D96 1-273 H193A): T1 sequence (Q96D96 1-273) with H193A
# Summary of the method: as §1
# human Hv1 H140A-H193A = target: T3, human Hv1 H140A-H193A (Homo sapiens, UniProt Q96D96, H140A/H193A)
# T3 sequence (Q96D96 1-273 H140A/H193A): T1 sequence (Q96D96 1-273) with H140A, H193A
# Summary of the method: as §1
# [2] = target: T4, human Hv1 E119H-H140A-H193A (Homo sapiens, UniProt Q96D96, E119H/H140A/H193A)
# T4 sequence (Q96D96 1-273 E119H/H140A/H193A): T1 sequence (Q96D96 1-273) with E119H, H140A, H193A
# Summary of the method: as §1
# human Hv1 D185H-H193A = target: T5, human Hv1 D185H-H193A (Homo sapiens, UniProt Q96D96, D185H/H193A)
# T5 sequence (Q96D96 1-273 D185H/H193A): T1 sequence (Q96D96 1-273) with D185H, H193A
# Summary of the method: as §1
# [3] = target: T6, human Hv1 E119H-H140A-D185H-H193A (Homo sapiens, UniProt Q96D96, D185H/E119H/H140A/H193A)
# T6 sequence (Q96D96 1-273 E119H/H140A/D185H/H193A): T1 sequence (Q96D96 1-273) with E119H, H140A, D185H, H193A
# Summary of the method: as §1
# [4] = VSTEP 100 mV, calculated as log (IC50)
# [5] = read-out: IC50, fit of the mean data to a Hill function, Fig. 2C
smiles,measurement,setting,value
"[Cl-].[Cl-].[Zn+2] [Zn^2+, ZnCl2]","nH, fit of the mean data to a Hill function",human Hv1 WT; Fig. 2C,0.8
same,Hill value,human Hv1 WT; VSTEP 100 mV,0.81
same,pIC50,human Hv1 WT; [4],5.44
same,"nH, fit of the mean data to a Hill function",[1]; Fig. 2C,1.0
same,Mean ΔpIC50 = (pIC50_1 - pIC50_2),[1]; H193A vs WT,−1.37
same,Hill value,[1]; VSTEP 100 mV,1.04
same,pIC50,[1]; [4],−4.06
same,IC50,[1]; [5],82.2 µM
same,"nH, fit of the mean data to a Hill function",human Hv1 H140A-H193A; Fig. 2C,1.5
same,Mean ΔpIC50 = (pIC50_1 - pIC50_2),human Hv1 H140A-H193A; H140A-H193A vs H140A,−1.65
same,Mean ΔpIC50 = (pIC50_1 - pIC50_2),human Hv1 H140A-H193A; H140A-H193A vs H193A,−1.30
same,Mean ΔpIC50 = (pIC50_1 - pIC50_2),human Hv1 H140A-H193A; H140A-H193A vs WT,−2.68
same,Hill value,human Hv1 H140A-H193A; VSTEP 100 mV,1.57
same,IC50,human Hv1 H140A-H193A; VSTEP 100 mV,1700 ± 300 µM
same,pIC50,human Hv1 H140A-H193A; [4],−2.76
same,IC50,human Hv1 H140A-H193A; [5],1740 µM
same,Mean ΔpIC50 = (pIC50_1 - pIC50_2),"[2]; E119H-H140A-H193A vs H140A-H193A, positive = increase in Zn^2+ potency",2.4 and 2.39
same,"nH, fit of the mean data to a Hill function",[2]; Fig. 4A,0.7
same,Hill value,[2]; VSTEP 60 mV,0.84
same,pIC50,"[2]; VSTEP 60 mV, calculated as log (IC50)",5.15
same,change of Zn^2+ IC50,[2]; from H140A-H193A to E119H-H140A-H193A,2.4 fold
same,IC50,"[2]; read-out: IC50, fit of the mean data to a Hill function, Fig. 4A",7.6 µM
same,IC50,"[2]; read-out: Mean IC50 @ VSTEP, VSTEP 60 mV, pH 6.5, mean of fits in separate cells",7.3 µM
same,Mean ΔpIC50 = (pIC50_1 - pIC50_2),human Hv1 D185H-H193A; D185H-H193A vs D185H,−0.84
same,Mean ΔpIC50 = (pIC50_1 - pIC50_2),human Hv1 D185H-H193A; D185H-H193A vs H193A,0.52
same,"nH, fit of the mean data to a Hill function",human Hv1 D185H-H193A; Fig. 4D,0.6
same,Hill value,human Hv1 D185H-H193A; VSTEP 80 mV,0.60
same,pIC50,"human Hv1 D185H-H193A; VSTEP 80 mV, calculated as log (IC50)",−4.54
same,IC50,"human Hv1 D185H-H193A; read-out: IC50, fit of the mean data to a Hill function, Fig. 4D",26.7 µM
same,IC50,"human Hv1 D185H-H193A; read-out: Mean IC50 @ VSTEP, VSTEP 80 mV, pH 6.5, mean of fits in separate cells",37.9 µM
same,Mean ΔpIC50 = (pIC50_1 - pIC50_2),[3]; E119H-H140A-D185H-H193A vs E119H-H140A-H193A,−0.25
same,Mean ΔpIC50 = (pIC50_1 - pIC50_2),[3]; E119H-H140A-D185H-H193A vs H140A-D185H-H193A,1.75
same,Hill value,[3]; VSTEP 120 mV,0.72
same,pIC50,"[3]; VSTEP 120 mV, calculated as log (IC50)",−4.90
